The record followed here is publication PMC3985699 (Journal of the American Chemical Society, 2014).

In brackets after ≈: the same amount, converted by molar mass.

Series [1] has as its system E. faecium 106 (Van R). Description: MIC by microdilution. Type of series: cell-based. As to conditions: Enterococcus faecium. The essentials: (§1)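 CLSI broth microdilution in cation-adjusted Mueller Hinton II broth, final inoculum 5 × 10⁵ CFU/mL. Plates incubated at 35 °C and read after 16–20 or 20–24 h depending on species. MIC taken as the lowest concentration with no visible growth. All determinations in triplicate.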
On the technique in general: Dilution methods test growth across graded concentrations, often in twofold steps.

Series [2] deals with S. aureus NRS120. Description: MIC by microdilution. Type of series: cell-based. The note with it: Staphylococcus aureus. Put shortly:
(§2)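 S. aureus was tested by CLSI broth microdilution in cation-adjusted Mueller Hinton II broth, final inoculum 5 × 10⁵ CFU/mL, 35 °C, read after 16–20 or 20–24 h; oxacillin was tested with 2% NaCl. MIC was the lowest concentration without visible growth, in triplicate. For ATCC 29213, inocula of 5 × 10⁶ and 5 × 10⁷ CFU/mL were also tested.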

Series [3] relates to S. oralis ATCC 9811. Nature of the series: MIC by microdilution. The series is classed as cell-based. The note with it: Streptococcus oralis, ATCC9811. Put shortly:
(§3)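 Streptococcal MICs came from CLSI broth microdilution in cation-adjusted Mueller Hinton II broth with 5% lysed horse blood. Final inoculum 5 × 10⁵ CFU/mL, incubation at 35 °C, read after 16–20 or 20–24 h depending on species. MIC was the lowest concentration without visible growth, determined in triplicate.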

Series [4] concerns S. aureus NRS100 (COL). Nature of the series: MIC by microdilution. Type of series: cell-based. As to conditions: Staphylococcus aureus. Put shortly:
as §2

Series [5] has as its system S. pyogenes ATCC 49399. Nature of the series: MIC by microdilution. The series is classed as cell-based. As to conditions: Streptococcus pyogenes, ATCC49399. The essentials: as §3
In series [6] the test system is S. aureus VRS2. Description: MIC by microdilution. The series is classed as cell-based. As to conditions: Staphylococcus aureus, MRSA. The essentials:
as §2

Series [7] relates to E. faecium 119–39A (Van S). Nature of the series: MIC by microdilution. Type of series: cell-based. The note with it: Enterococcus faecium. Put shortly:
as §1

The test system of series [8] is E. faecalis 201 (Van S). Description: MIC by microdilution. Type of series: cell-based. The note with it: Enterococcus faecalis. The essentials:
as §1

Series [9] deals with S. hemolyticus ATCC 29970. Description: MIC by microdilution. As to conditions: Streptococcus pyogenes, ATCC29970. Type of series: cell-based.
Series [10] has as its system S. aureus VRS1. Description: MIC by microdilution. The series is classed as cell-based. The note with it: Staphylococcus aureus, MRSA. Put shortly:
as §2

Series [11] deals with E. faecium NCTC 7171. Nature of the series: MIC by microdilution. The series is classed as cell-based. The note with it: Enterococcus faecium, NCTC7171. The essentials: as §1
The target of series [12] is purified recombinant PBP2a (Staphylococcus aureus, UniProt P07944). Nature of the series: Continuous spectrophotometric PBP2a inhibition assay with nitrocefin. The series is classed as biochemical, MRSA.
Series [13] deals with S. aureus ATCC 27660. Description: MIC by microdilution. The series is classed as cell-based. As to conditions: Staphylococcus aureus, ATCC27660. Put shortly: as §2
The test system of series [14] is S. epidermis ATCC 35547. Nature of the series: MIC by microdilution. Type of series: cell-based. The essentials:
as §1

Series [15] in a line: Pharmacokinetics in mice. Type of series: in vivo. As to conditions: for volume of distribution (in words): single 50 mg/kg iv. The essentials: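 Female ICR mice received a single 50 mg/kg dose, either iv in 10% DMSO/25% Tween-80/65% water or po by gavage (n = 3 per time point). Terminal blood was taken at 2 min–24 h after iv and 0.5–48 h after po, then centrifuged for plasma. Plasma was precipitated with acetonitrile containing internal standard and analysed by C18 UPLC-ESI(+)-MRM against calibration curves in blank mouse plasma.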

Series [16] relates to S. aureus ATCC 29213. Nature of the series: MIC by microdilution. The series is classed as cell-based. As to conditions: Staphylococcus aureus, ATCC29213. The essentials: as §2
Series [17] relates to S. aureus NRS119. Nature of the series: MIC by microdilution. Type of series: cell-based. The note with it: Staphylococcus aureus. The essentials: as §2
Series [18] in a line: Hemolysis assay. The note with it: horse, washed red blood cells from horse whole blood. Type of series: cell-based, horse.
Series [19] has as its system E. faecalis ATCC 29212. Nature of the series: MIC by microdilution. The series is classed as cell-based. The note with it: Enterococcus faecalis, ATCC29212. Put shortly:
as §1

Series [20] has as its system E. faecalis 99 (Van R). Description: MIC by microdilution. Type of series: cell-based. The note with it: Enterococcus faecalis. The essentials: as §1
The subject of series [21] is red blood cells. Description: Hemolysis assay. The note with it: horse RBCs, 37 °C, 1 h; 3% values at 64 μg/mL (32-fold above the MIC). Type of series: cell-based, horse.
Setting [22] is: ICR, mouse, plasma, iv, 50 mg/kg.
[23] abbreviates: female, ICR, mouse, plasma, po, 50 mg/kg.

Chain of purified recombinant PBP2a (P07944 whole entry): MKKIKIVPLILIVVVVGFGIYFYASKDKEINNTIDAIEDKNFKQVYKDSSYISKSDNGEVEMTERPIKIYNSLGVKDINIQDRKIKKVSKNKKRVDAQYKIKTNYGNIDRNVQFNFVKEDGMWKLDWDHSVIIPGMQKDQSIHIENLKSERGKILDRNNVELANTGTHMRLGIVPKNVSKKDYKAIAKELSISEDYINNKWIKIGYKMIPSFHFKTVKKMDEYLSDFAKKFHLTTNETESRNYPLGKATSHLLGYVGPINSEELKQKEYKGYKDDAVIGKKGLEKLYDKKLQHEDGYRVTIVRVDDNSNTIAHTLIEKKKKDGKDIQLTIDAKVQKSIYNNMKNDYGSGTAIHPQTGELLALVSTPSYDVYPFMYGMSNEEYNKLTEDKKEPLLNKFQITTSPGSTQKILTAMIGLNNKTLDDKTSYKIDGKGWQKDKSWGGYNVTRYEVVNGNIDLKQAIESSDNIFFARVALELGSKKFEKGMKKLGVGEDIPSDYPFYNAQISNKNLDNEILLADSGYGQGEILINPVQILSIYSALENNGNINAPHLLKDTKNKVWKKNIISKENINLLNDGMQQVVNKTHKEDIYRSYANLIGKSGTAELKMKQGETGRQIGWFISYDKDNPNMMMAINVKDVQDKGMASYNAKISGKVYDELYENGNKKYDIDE

By MIC is commonly meant the lowest concentration that inhibits growth of the organism. Higher therefore signals weaker potency. One may read the IC50 as the concentration that inhibits the measured activity by half. One may read the AUC(0-inf) as total exposure, with the tail of the curve extrapolated. One may read the Vd as the apparent volume that relates the amount in the body to the concentration in plasma or blood. High values mean extensive tissue distribution, low ones confinement near the circulation. For orientation: clearance means the rate of elimination divided by the concentration. Regarding `Oc1ccc(-c2nc(-c3ccc(Oc4ccccc4)cc3)no2)cc1` [Compound 2, 4-(3-(4-Phenoxyphenyl)-1,2,4-oxadiazol-5-yl)phenol], the minimal inhibitory concentration (MIC) in series [1] was 2 µg/mL (≈ 6.05 µM); in series [2], 2 µg/mL (≈ 6.05 µM); in series [3], 32 µg/mL (≈ 96.9 µM); in series [4], 2 µg/mL (≈ 6.05 µM); in [5], 32 µg/mL (≈ 96.9 µM); in series [6] it was 2 µg/mL (≈ 6.05 µM). The MIC in [7] is 1 µg/mL (≈ 3.03 µM); in series [8], 2 µg/mL (≈ 6.05 µM); in [9], 2 µg/mL (≈ 6.05 µM); in [10], 2 µg/mL (≈ 6.05 µM); in series [11], 1 µg/mL (≈ 3.03 µM); in series [13], 2 µg/mL (≈ 6.05 µM). For the same compound, the MIC in [14], in [16], in series [17] and in [19] was 2 µg/mL (≈ 6.05 µM) in each case. Also, the IC50 in series [12] was 12.1 µM. The compound also had an AUC(0-inf) in series [15] (setting [22]) of 23 µg·h/mL. Moreover, the volume of distribution (Vd) in series [15] (setting [22]) is 0.86 L/kg. The compound further yielded a clearance in series [15] (setting [22]) of 36.2 mL/min/kg. Besides, in [15] (mice), the “volume of distribution (in words)” value was “large volume of distribution”. Further, the hemolysis at 1 h, 64 μg/mL in series [18] came out at 3%.
As a reminder, the Cmax is the maximum level reached in the sampled fluid or tissue. The Tmax is the time from dosing to the highest level. Take `Nc1ccc(-c2nc(-c3ccc(Oc4ccc(C(F)(F)F)cc4)cc3)no2)cc1` [Compound 4, 4-(3-(4-(4-(Trifluoromethyl)phenoxy)phenyl)-1,2,4-oxadiazol-5-yl)aniline]: the MIC in series [1] is 2 µg/mL (≈ 5.03 µM); in series [2], 2 µg/mL (≈ 5.03 µM); in [3], 32 µg/mL (≈ 80.5 µM); in series [4] it was 2 µg/mL (≈ 5.03 µM); in series [5], 32 µg/mL (≈ 80.5 µM); in series [6] it was 2 µg/mL (≈ 5.03 µM). In addition, the MIC in [7] was 1 µg/mL (≈ 2.52 µM); in series [8], more than 32 µg/mL; in series [20], 2 µg/mL (≈ 5.03 µM); in [9], 4 µg/mL (≈ 10.1 µM); in [10], 2 µg/mL (≈ 5.03 µM); in [11] it was 2 µg/mL (≈ 5.03 µM). Further, the MIC in series [13], in series [14], in series [16], in [17] and in series [19] was 2 µg/mL (≈ 5.03 µM) throughout. The area under the curve AUC(0-inf) is 153 µg·h/mL in series [15] (setting [22]) and 154 µg·h/mL in series [15] (setting [23]). Further, in series [15] (setting [22]), the Vd is 0.72 L/kg. In series [15] (setting [22]), the clearance worked out at 5.4 mL/min/kg. Further, the Cmax in [15] (setting [23]) came out at 10000 ng/mL. Besides, the Tmax in [15] (setting [23]) was found to be 2 h. Further, the “higher systemic exposure relative to comparator compound” value in series [15] (mice, 50 mg/kg iv, compound 3 vs compound 2, compound 4 vs compound 3) was determined as 3.5 fold. In series [15] (mice), the “volume of distribution (in words)” value is on record as “large volume of distribution”. Also, the “hemolysis of red blood cells” value in series [21] is on record as “not hemolytic at all”.
Take `CC(=O)NC[C@H]1CN(c2ccc(N3CCOCC3)c(F)c2)C(=O)O1` [linezolid, reference compound]: the minimum inhibitory concentration (MIC) turned out to be 1 µg/mL (≈ 2.96 µM) in [1]; 32 µg/mL (≈ 94.9 µM) in series [2]; 1 µg/mL (≈ 2.96 µM) in series [3]; 2 µg/mL (≈ 5.93 µM) in series [4]; 1 µg/mL (≈ 2.96 µM) in [5]; 2 µg/mL (≈ 5.93 µM) in series [6]. The MIC in series [7] was 2 µg/mL (≈ 5.93 µM); in series [8], 2 µg/mL (≈ 5.93 µM); in [20], 1 µg/mL (≈ 2.96 µM); in series [9], 2 µg/mL (≈ 5.93 µM); in series [10] it was 2 µg/mL (≈ 5.93 µM); in series [11], 2 µg/mL (≈ 5.93 µM). Further, the MIC in series [13] is 2 µg/mL (≈ 5.93 µM); in [14] it was 1 µg/mL (≈ 2.96 µM); in series [16], 4 µg/mL (≈ 11.9 µM); in series [17] it was 32 µg/mL (≈ 94.9 µM); in series [19], 2 µg/mL (≈ 5.93 µM).
Consider `CN[C@H](CC(C)C)C(=O)N[C@H]1C(=O)N[C@@H](CC(N)=O)C(=O)N[C@H]2C(=O)N[C@H]3C(=O)N[C@H](C(=O)N[C@H](C(=O)O)c4cc(O)cc(O)c4-c4cc3ccc4O)[C@H](O)c3ccc(c(Cl)c3)Oc3cc2cc(c3O[C@@H]2O[C@H](CO)[C@@H](O)[C@H](O)[C@H]2O[C@H]2C[C@](C)(N)[C@H](O)[C@H](C)O2)Oc2ccc(cc2Cl)[C@H]1O` [vancomycin, reference compound], for which the MIC turned out to be 256 µg/mL (≈ 177 µM) in [1]; 2 µg/mL (≈ 1.38 µM) in series [2]; 0.5 µg/mL (≈ 0.345 µM) in [3]; 2 µg/mL (≈ 1.38 µM) in [4]; 0.6 µg/mL (≈ 0.414 µM) in series [5]; 64 µg/mL (≈ 44.2 µM) in series [6]. For the same compound, the MIC came out at 0.5 µg/mL (≈ 0.345 µM) in [7]; 1 µg/mL (≈ 0.69 µM) in series [8]; 128 µg/mL (≈ 88.3 µM) in series [20]; 2 µg/mL (≈ 1.38 µM) in series [9]; 512 µg/mL (≈ 353 µM) in series [10]; 0.5 µg/mL (≈ 0.345 µM) in series [11]. The MIC came out at 1 µg/mL (≈ 0.69 µM) in [13], 16 µg/mL (≈ 11 µM) in [14], 2 µg/mL (≈ 1.38 µM) in series [17] and 2 µg/mL (≈ 1.38 µM) in [19].
